# 5HT1a antag = blocks the human serotonin 5-HT1a receptor | P08908 | inhibition, % at 10 µM | AID 612 | CHO 5-HT1a Ga15 NFAT-bla reporter, antagonist mode | 62,000 tested, 0.68% active;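 active = inhibition above the mean of all tested compounds plus 3 SD, cut at about 43% in these data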;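 note: receptor stimulated by 5-CT agonist at 100 nM near EC80; beta-lactamase reporter measured by ratiometric fluorescence of a cleavable substrate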
# Target sequence (P08908 whole entry, looked up): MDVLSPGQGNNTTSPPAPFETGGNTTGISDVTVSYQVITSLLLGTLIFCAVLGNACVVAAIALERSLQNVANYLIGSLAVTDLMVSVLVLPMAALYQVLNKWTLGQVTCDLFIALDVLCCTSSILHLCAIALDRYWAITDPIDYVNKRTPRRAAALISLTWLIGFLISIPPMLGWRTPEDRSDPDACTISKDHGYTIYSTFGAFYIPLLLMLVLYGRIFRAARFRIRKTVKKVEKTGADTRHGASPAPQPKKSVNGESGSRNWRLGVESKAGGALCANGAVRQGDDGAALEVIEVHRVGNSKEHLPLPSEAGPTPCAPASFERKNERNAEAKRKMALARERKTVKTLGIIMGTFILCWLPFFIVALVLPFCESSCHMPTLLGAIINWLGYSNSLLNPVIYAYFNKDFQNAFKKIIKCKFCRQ
# 5HT1E ag = activates the human 5-HT1E serotonin receptor; AID 574; 65,000 tested, 0.69% active; CHO 5-HT1E Ga15 NFAT-bla reporter, FRET; 0% DMSO wells, 100% control agonist wells; activation, % at 6 µM;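 active = activation above a set limit, the screen-wide mean activation plus 3 SD, cut at about 8.5% in these data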;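 note: 100% = positive control agonist at 1 µM giving full maximal response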
# HEK293 NFkB inh = lowers PMA/ionomycin-induced NF-kB signal in HEK293 cells. inhibition, % at 3 µM. HEK-293 NF-kB luciferase reporter, luminescence. 62,000 tested, 0.21% active;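 active = inhibition above the mean of all tested compounds plus 3 SD, cut at about 40% in these data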;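 note: 0% = stimulated DMSO wells and 100% = 10 µM reference inhibitor 5653914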
#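 Material: HEK-293 cells with stable firefly luciferase reporter driven by four HIV NF-kB elements / Also added: PMA plus ionomycin mix as NF-kB-activating stimulus / Compound dosing: 3 µM once, 0.30% DMSO / Times: 1 h pretreatment, 16 h stimulation, 37 °C / Signal: luminescence / Evaluation: per-plate % inhibition versus controls / Benchmarks: DMSO and 10 µM reference inhibitor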
# Jurkat viability = cytotoxicity toward Jurkat cells; Jurkat E6.1 viability, ATP luminescence, 48 h; inhibition, % at 4 µM; 56,000 tested, 1.2% active;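 active = inhibition above the mean inhibition of all tested compounds plus 3 SD, cut at about 28% in these data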
# HTR1E antagonist = blocks the human 5-HT1E serotonin receptor; P28566; CHO 5-HT1E Ga15 NFAT-bla reporter, FRET, antagonist; inhibition, % at 6 µM; 65,000 tested, 0.99% active; AID 571;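 active = inhibition above a set limit, the mean inhibition across every tested compound plus 3 SD, cut at about 29% in these data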;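 note: signal is the 460 over 535 nm emission ratio of beta-lactamase substrate; 0% = agonist plus DMSO wells and 100% = wells without agonist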
# HTR1A agonist = 5-HT1a (human) receptor agonism. AID 567. activation, % at 10 µM. CHO 5-HT1a Ga15 NFAT-bla reporter, FRET ratio; 0% basal, 100% maximal reference agonist. 65,000 tested, 0.56% active;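 active = activation above the screen-wide mean activation plus 3 SD, cut at about 19% in these data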;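 note: 0% = DMSO wells and 100% = 5-CT at EC100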
# Active calls of the source: *; . = no result given. Shown are actives, neighbours in structure and some others; about 3.3% of the full set was active somewhere.
SMILES,5HT1a antag,5HT1E ag,HEK293 NFkB inh,Jurkat viability,HTR1E antagonist,HTR1A agonist
COC(=O)c1ccc(C(=O)OC)c(NC(=O)c2oc(C)nc2C)c1,10,0,8,-6,2,-1
CC1CCCCC1NC(=O)CSc1nnc(-c2ccccc2)n1N (configuration not stated),0,0,23,.,-3,0
O=S(=O)(NCc1ccncc1)c1ccc(Br)s1,11,0,42*,94*,9,0
CN(C)CCCn1c(NC(=O)C2CCCCC2)nc2ccccc21,.,54*,.,.,-7,0
Cc1ccc(/C=c2/sc3nnc(-c4ccccc4Cl)n3c2=O)o1,46*,0,-2,0,0,0
COc1cc2c(cc1OC)-c1cc(OCc3cccnc3)nc(=O)n1CC2,0,0,21,-3,24,1
COc1cc(-c2nnc3n2N=C(c2ccccc2)CS3)cc(OC)c1OC,2,0,35,52*,51*,-1
C=CCSc1nnc(NC(=O)CSc2nc3ccccc3o2)s1,-11,2,-8,4,-8,2
CN(C)CCOc1ccccc1Cc1ccccc1,.,16*,.,.,-7,2
CCOc1ccc(S(=O)(=O)N(C)CCO)cc1-c1nc2c(C(C)(C)C)nn(C)c2c(=O)[nH]1,.,0,.,.,15,3
Cc1cc(-c2nnc(-c3cc4ccccc4oc3=O)o2)c(C)n1-c1ccccc1,6,-1,17,.,1,9
CC(C)C(OC(=O)c1cccs1)C(=O)NCc1ccco1 (configuration not stated),24,-1,5,3,12,-3
Cc1cc(-c2cc(-c3ccc(Cl)cc3)nc(N)c2C#N)co1,.,7,.,.,-27,41*
CC1CCCN(C(C(=O)Nc2ccc3c(c2)OCO3)c2ccccc2)C1 (configuration not stated),49*,1,19,6,13,-2
CCCc1cc(C(N)=O)c(NC(C)=O)s1,-14,0,8,-4,11,-2
COc1ccc(OC)c(C2=Nn3c(nnc3-c3ccncc3)SC2)c1,-10,1,3,.,16,3
CCCCn1nnnc1NCc1cccc(OC)c1OC,4,0,-2,0,10,-3
CC(=O)Nc1ccc(S(=O)(=O)N2CCSC2c2ccccc2Cl)cc1 (configuration not stated),12,-1,12,12,35*,-1
Cc1ccccc1NC(=O)c1c(O)c2cccc3c2n(c1=O)CCC3,-8,0,12,-2,-3,-4
CCCCOc1ccccc1NC(=O)Cn1c(-c2nonc2N)nc2ccccc21,62*,3,38,33*,71*,-3
OC1(c2ccc(F)cc2)CCN(Cc2nnnn2Cc2cccs2)CC1,0,0,15,0,2,-1
Cc1ccc(S(=O)(=O)N2CC3(C)CN(S(=O)(=O)c4ccc(C)cc4)CC(C)(C2)C3O)cc1 (configuration not stated),-14,9.9*,17,-4,0,3
CCOc1ccc(-c2ncncc2-c2ccc(OC)cc2)c(O)c1,35,-1,17,9,9,-5
CCOc1ccc(NC(=O)CCN2CCN(c3ccccc3OC)CC2)cc1,100*,1,14,-3,2,1
O=C(Nc1ccc(N2CCOCC2)cc1)C1CCCN(S(=O)(=O)c2cccc(C(F)(F)F)c2)C1 (configuration not stated),6,-1,5,-4,5,-4
SMILES,5HT1a antag,5HT1E ag,HEK293 NFkB inh,Jurkat viability,HTR1E antagonist,HTR1A agonist
CCC(OC(=O)c1cc2sccc2n1C)C(=O)NCc1ccco1 (configuration not stated),18,0,5,8,-6,-2
COCc1c(C(=O)OCC(=O)c2c(N)n(CC(C)C)c(=O)n(C)c2=O)oc2ccccc12,28,0,15,14,4,3
CCOC(=O)c1ccc(CSc2nnc(N)s2)cc1,6,0,2,5,-2,0
COc1cccc(OCCOCCNCCO)c1,0,0,16,-4,2,42*
Cc1sc(NC(=O)c2ccco2)nc1-c1ccc2c(c1)CC(C)N2C(=O)C1CC1 (configuration not stated),7,0,7,64*,5,1
COc1ccc(N2C(=O)C3CCCN3C2c2ccccc2OC)cc1 (configuration not stated),-1,1,1,-3,-7,2
CCOC(=O)c1c(NC(=O)C(F)(OC)C(F)(F)F)sc(C(=O)N2CCCCC2)c1C (configuration not stated),-10,0,20,5,7,2
COc1ccc(-c2nnc(SCC(=O)N(Cc3ccccc3)C(C)(C)C)o2)cc1OC,-7,0,23,2,-1,-2
Cc1cc(Cl)ccc1OCCCC(N)=O,1,-1,6,-5,-9,0
O=c1oc2ccccc2cc1NCc1ccccc1O,1,1,15,41*,1,1
COc1ccccc1N1CCN(c2cc(N3CCCC3)nc(C)n2)CC1,7,0,13,7,2,0
O=C(O)CCC(=O)N1CCN(c2nc3ccccc3s2)CC1,12,15*,-2,4,4,-2
CC1CCN(C(=O)CSc2nnc(CSc3ncccn3)n2C)CC1,6,0,12,-1,-1,-1
COc1ccc(C(=O)NC(=O)Nc2cc(C)ccn2)cc1,14,-1,59*,1,12,-2
Cc1ccc2c(c1)c(-c1ccccc1)nc1nncn12,4,0,7,2,18,-2
CCc1nc(SCC(=O)Nc2ccc3c(c2)OCCO3)c2oc3ccccc3c2n1,5,0,23,6,23,-2
Cc1cc(NC(=O)c2cc(-c3cccnc3)nc3c(C)c(C)ccc23)no1,8,0,0,5,3,1
COc1ccccc1N1CCN(C/C(C)=C/c2ccccc2)CC1,84*,7,11,11,-4,-3
COc1cc(CN2CCN(c3ccccc3F)CC2)cc(OC)c1O,4,14*,12,-4,2,1
CC(C)Cn1c(N)c(C(=O)CSc2ccc3c(c2)OCCO3)c(=O)n(C)c1=O,17,1,38,36*,8,1
CC(C)n1c(=NC(=O)c2ccco2)c(C#N)cc2c(=O)n3ccccc3cc21,-6,9.2*,20,0,4,29*
Cc1nc(Nc2ncc3c(n2)CCCC3=O)nc2ccccc12,.,0,.,.,-3,1
COc1ccc2c(CC(=O)NCc3ccc4c(c3)OCO4)coc2c1,0,-1,22,6,-3,-3
CC1CCN(c2oc(-c3ccccc3Cl)nc2C#N)CC1,.,0,.,.,37*,1
Cc1ccc(-c2nc3nc4ccccc4nc3n2Cc2ccco2)cc1,50*,0,-45,3,28,-3

# Source: PubChem BioAssay
